In ChEMBL document CHEMBL4043101, “Potent haloperidol derivatives covalently binding to the dopamine D2 receptor” (Bioorg Med Chem, 2017):

Legend:
D(2) dopamine receptor [1] = molecular target: T1, D(2) dopamine receptor (Homo sapiens, UniProt P14416); test: Displacement of [3H]spiperone from human D2long receptor expressed in CHO cell membranes by radioligand binding assay
D(2) dopamine receptor [2] = molecular target: T1, D(2) dopamine receptor; test: Displacement of [3H]spiperone from human D2short receptor expressed in CHO cell membranes by radioligand binding assay
[3] = Displacement of [3H]spiperone from human D2short receptor L2.64C mutant expressed in HEK293T cell membranes by radioligand binding assay; settings: hek-293t
Summary of the method: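 Membranes from HEK 293T cells transiently transfected with the mutant receptor in pcDNA3.1 were used for competition binding against [3H]spiperone (81 Ci/mmol), final 0.15-0.30 nM. Nonspecific binding was defined with 10 µM haloperidol. Protein was measured by Lowry with a BSA standard. IC50 came from a sigmoid nonlinear fit and was converted to Ki by Cheng-Prusoff.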

D(3) dopamine receptor = D(3) dopamine receptor (Homo sapiens, UniProt P35462); test: Displacement of [3H]spiperone from human D3 receptor expressed in CHO cell membranes by radioligand binding assay
Chain of D(3) dopamine receptor (P35462 whole entry): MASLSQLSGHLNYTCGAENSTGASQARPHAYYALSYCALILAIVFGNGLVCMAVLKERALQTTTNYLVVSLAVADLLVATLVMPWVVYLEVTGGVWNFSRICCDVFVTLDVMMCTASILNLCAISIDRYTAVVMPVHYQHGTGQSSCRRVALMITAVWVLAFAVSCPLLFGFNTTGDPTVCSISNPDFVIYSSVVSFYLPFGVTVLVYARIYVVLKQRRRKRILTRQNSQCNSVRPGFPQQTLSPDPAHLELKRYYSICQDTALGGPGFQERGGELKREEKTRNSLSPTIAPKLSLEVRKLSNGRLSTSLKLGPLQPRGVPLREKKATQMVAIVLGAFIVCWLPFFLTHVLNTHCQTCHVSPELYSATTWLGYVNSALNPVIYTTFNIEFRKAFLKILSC

[4] = Displacement of [3H]spiperone from human dopamine D4.4 receptor expressed in CHO cell membranes by radioligand binding assay
Summary of the method: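 Competition binding used membranes from CHO cells stably expressing human D4.4R, at 4-10 µg protein/tube, with [3H]spiperone final 0.15-0.30 nM (KD 0.14-0.25 nM, Bmax 1000-1700 […]). Nonspecific binding was defined with 10 µM haloperidol. Ki was obtained by sigmoid fit to IC50 and then Cheng-Prusoff. Each Ki is the mean of two independent experiments, each run in triplicate.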

Homo sapiens [5] = species: Homo sapiens; test: Selectivity index, ratio of Ki for human D3 receptor expressed in CHO cell membranes to Ki for human D2short receptor expressed in CHO cell membranes; assay type: cell-based
Summary of the method: (§1)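 Ratios of Ki values from [3H]spiperone competition binding on CHO membranes stably expressing human D2short, D3 or D4.4 receptors. The D3 and D4 Ki values are each divided by the D2short Ki.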

Homo sapiens [6] = species: Homo sapiens; test: Selectivity index, ratio of Ki for human dopamine D4.4 receptor expressed in CHO cell membranes to Ki for human D2short receptor expressed in CHO cell membranes; assay type: cell-based; summary of the method: as §1
Homo sapiens [7] = species: Homo sapiens; test: Selectivity index, ratio of Ki for human D2short receptor expressed in CHO cell membranes to Ki for human D2short receptor L2.64C mutant expressed in HEK293T cell membranes; assay type: cell-based
Summary of the method: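 Ratio of the D2short Ki from CHO membranes to the Ki measured at the transiently expressed L2.64C mutant in HEK 293T membranes. Both Ki values come from [3H]spiperone competition binding with Cheng-Prusoff conversion.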

[8] = test system: D(2) dopamine receptor (Homo sapiens), P14416 [L94C]; test: Irreversible inhibition of [3H]spiperone binding to human D2short receptor L2.64C mutant expressed in HEK293T cell membranes incubated for 120 mins followed by compound wash out by radioligand depletion assay; settings: HEK-293T
Chain of D(2) dopamine receptor (Homo sapiens), P14416 [L94C] (P14416 whole entry L94C): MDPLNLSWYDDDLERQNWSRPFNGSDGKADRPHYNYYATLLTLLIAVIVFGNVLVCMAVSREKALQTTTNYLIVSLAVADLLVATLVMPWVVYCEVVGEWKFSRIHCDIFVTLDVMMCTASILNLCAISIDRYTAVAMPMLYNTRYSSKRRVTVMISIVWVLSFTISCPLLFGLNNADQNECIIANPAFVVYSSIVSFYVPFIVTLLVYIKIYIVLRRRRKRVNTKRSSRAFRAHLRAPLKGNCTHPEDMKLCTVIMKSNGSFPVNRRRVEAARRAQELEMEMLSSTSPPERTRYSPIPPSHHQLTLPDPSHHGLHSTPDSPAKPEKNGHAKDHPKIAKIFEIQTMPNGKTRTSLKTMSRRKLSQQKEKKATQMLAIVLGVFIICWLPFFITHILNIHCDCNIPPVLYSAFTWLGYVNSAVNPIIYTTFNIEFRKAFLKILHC
Summary of the method: (§2)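 For screening, membranes from HEK 293T cells expressing the D2short L2.64C mutant (50 µg/mL protein) were preincubated with compound for 120 min at 37 °C in pH 7.4 Tris buffer. The reference, haloperidol, was used at 20 nM. Membranes were centrifuged and washed four times for 30 min each. Residual specific [3H]spiperone binding was normalized to nonspecific 0% and total 100%. Values are the mean of 2-4 experiments, each in quadruplicate, ±SD.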

[9] = test system: D(2) dopamine receptor (Homo sapiens), P14416 [L94C]; test: Irreversible inhibition of [3H]spiperone binding to human D2short receptor L2.64C mutant expressed in HEK293T cell membranes at 5 uM incubated for 120 mins followed by compound wash out by radioligand depletion assay; settings: HEK-293T; summary of the method: as §2
[10] = test system: D(2) dopamine receptor (Homo sapiens), P14416 [L94C]; test: Irreversible inhibition of [3H]spiperone binding to human D2short receptor L2.64C mutant expressed in HEK293T cell membranes at 20 uM incubated for 120 mins followed by compound wash out by radioligand depletion assay; settings: HEK-293T; summary of the method: as §2
HEK-293T [11] = test: Inhibition of [3H]spiperone binding to human D2short receptor L2.64C mutant expressed in HEK293T cell membranes at 2 and 5 uM incubated for 30 mins by radioligand depletion assay
HEK-293T [12] = test: Inhibition of [3H]spiperone binding to human D2short receptor L2.64C mutant expressed in HEK293T cell membranes at 2 and 5 uM incubated for 240 mins by radioligand depletion assay
[13] = test system: D(2) dopamine receptor (Homo sapiens), P14416 [L94C]; test: Irreversible inhibition of [3H]spiperone binding to human D2short receptor L2.64C mutant expressed in HEK293T cell membranes at 1 uM incubated for 120 mins followed by compound wash out by radioligand depletion assay; settings: HEK-293T; summary of the method: as §2
[14] = test system: D(2) dopamine receptor (Homo sapiens), P14416 [L94C]; test: Irreversible inhibition of [3H]spiperone binding to human D2short receptor L2.64C mutant expressed in HEK293T cell membranes at 10 uM incubated for 120 mins followed by compound wash out by radioligand depletion assay; settings: HEK-293T; summary of the method: as §2
[15] = test system: D(2) dopamine receptor (Homo sapiens), P14416 [L94C]; test: Irreversible inhibition of [3H]spiperone binding to human D2short receptor L2.64C mutant expressed in HEK293T cell membranes assessed as remaining [3H]spiperone binding at 5 and 20 uM incubated for 120 mins followed by compound wash out by radioligand depletion assay; settings: HEK-293T; summary of the method: as §2
[16] = test system: D(2) dopamine receptor (Homo sapiens), P14416 [L94C]; test: Irreversible inhibition of [3H]spiperone binding to human D2short receptor L2.64C mutant expressed in HEK293T cell membranes assessed as covalent binding at 5 and 20 uM incubated for 120 mins followed by compound wash out by radioligand depletion assay; parameters: scale not given: the % may be the effect or the level left; settings: HEK-293T; summary of the method: as §2
HEK-293T [17] = test: Inhibition of [3H]spiperone binding to human D2short receptor L2.64C mutant expressed in HEK293T cell membranes at 2 and 5 uM incubated for 120 mins by radioligand depletion assay
HEK-293T [18] = test: Inhibition of [3H]spiperone binding to human D2short receptor L2.64C mutant expressed in HEK293T cell membranes at 1 and 5 uM incubated for 30 mins by radioligand depletion assay
Summary of the method: (§3)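 For kinetics, mutant receptor membranes from HEK 293T cells (50 µg/mL protein) were preincubated with compound at two concentrations for 15 to 240 min, at 37 °C, pH 7.4. The buffer was Tris/EDTA/MgCl2/bacitracin/trypsin inhibitor. Incubation was stopped by centrifugation, then membranes were washed four times (30 min resuspension each). Remaining specific [3H]spiperone binding was then measured, with 10 µM haloperidol defining nonspecific binding. Data were normalized to nonspecific 0% and total 100%.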

HEK-293T [19] = test: Inhibition of [3H]spiperone binding to human D2short receptor L2.64C mutant expressed in HEK293T cell membranes at 1 and 5 uM incubated for 240 mins by radioligand depletion assay; settings: in the assay text read “120 mins” for “240 mins”; summary of the method: as §3

T1 sequence (P14416 whole entry): as the sequence (P14416 whole entry L94C) above, with C94L counted along it

Row | SMILES | Ki (D(2) dopamine receptor [1]) | Ki (D(2) dopamine receptor [2]) | Ki [3] | Ki (D(3) dopamine receptor) | Ki [4] | Ratio Ki (Homo sapiens [5]) | Ratio Ki (Homo sapiens [6]) | Ratio Ki (Homo sapiens [7]) | inhibition [8] | inhibition [9] | inhibition [10] | inhibition (HEK-293T [11]) | inhibition (HEK-293T [12]) | inhibition [13] | inhibition [14] | Activity [15] | Activity [16] | inhibition (HEK-293T [17]) | inhibition (HEK-293T [18]) | inhibition (HEK-293T [19])
1 | COc1cc(CCN2CCC(O)(c3ccc(Cl)cc3)CC2)ccc1OCCSSCCN | 1500 nM | 1500 nM | 550 nM | 390 nM | 1100 nM | 0.26 | 0.73 | 2.7 | Dose-dependent effect | 60 to 85% | 70 to 95% | 72% | 82% |  |  |  |  |  |  | 
2 | O=C(CCCN1CCC(O)(c2ccc(Cl)cc2)CC1)c1ccc(OCCSSCCO)cc1 | 240 nM | 73 nM | 330 nM | 140 nM | 970 nM | 1.9 | 13 | 0.22 | Dose-dependent effect |  |  |  |  | 20% | < 70% |  |  |  |  | 
3 | COc1cc(CCN2CCC(O)(c3ccc(Cl)cc3)CC2)ccc1OCCCSSCCN | 1000 nM | 940 nM | 850 nM | 600 nM | 1500 nM | 0.63 | 1.6 | 1.1 | Dose-dependent effect | 60 to 85% | 70 to 95% | 87% | 85% |  |  | 10% | > 90% |  |  | 
4 | O=C(CCCN1CCC(O)(c2ccc(Cl)cc2)CC1)c1ccc(F)cc1 [HALOPERIDOL] |  |  |  |  | 7.2 nM |  |  |  |  |  |  |  |  |  |  |  |  |  |  | 
5 | O=C(NCCN1CCC(O)(c2ccc(Cl)cc2)CC1)NCCN1C(=O)C=CC1=O | 2200 nM | 1500 nM | 860 nM | 690 nM | > 50000 nM | 0.46 | > 33 | 1.7 | Dose-dependent effect | 60 to 85% | 70 to 95% | 70 to 85% |  |  |  | 5% | > 90% | > 90% |  | 
6 | [N-]=[N+]=NCCSSCCn1cc(C(=O)CCCN2CCC(O)(c3ccc(Cl)cc3)CC2)nn1 | 260 nM | 140 nM | 320 nM | 210 nM | 3200 nM | 1.5 | 23 | 0.44 | Dose-dependent effect | 70 to 95% |  |  |  | 60 to 85% |  |  |  |  | 80% | 86%
